Each structure is given as a SMILES string. Values after ≈ are worked out from the molar mass of the structure shown.

Data set [1] concerns Ehrlich. The data set can be described thus: Compound was evaluated for the inhibition of DNA synthesis in Ehrlich Ascites tumor cells by irradiation (365 nm) at 1.9 x 10 e-5M. The data set is classed as functional. In short, it runs like this: (§1)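 Ehrlich ascites cells, 2×10^7 cells/mL in Hank's solution, on ice with 1.9×10^-5 M compound, irradiated by HPW 125 lamp at 20 cm (2.02×10^16 quanta/s). Then 2×10^6 cells pulsed 15 min at 37 °C with 1 μCi [3H]thymidine (DNA) or [3H]uridine (RNA). TCA-insoluble counts as % of untreated. Each dose at least in duplicate. D50 = UV dose giving 50% inhibition.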

For data set [2], the system named is Ehrlich. The data set can be described thus: Compound was evaluated for the inhibition of RNA synthesis in Ehrlich Ascites tumor cells by irradiation (365 nm) at 1.9 x 10 e-5M. The data set is classed as functional. The essentials:
as §1

In data set [3] the test system is Nucleic Acid. Briefly: (§2) Compound was evaluated for association constant in the calf thymus DNA. Type of data set: nucleic-acid assay. To be noted: Bos taurus. In short, it runs like this:
(§3)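 Equilibrium dialysis at 25 ± 0.05 °C in the dark, 12 h with shaking, across a cellophane membrane. Tritiated angelicin at slightly below its water solubility in 0.02 M NaCl with 1 mM EDTA, against DNA at 3×10^-3 to 3×10^-4 M. Both phases counted by scintillation to give r and c. K and n fitted iteratively to the McGhee–von Hippel equation.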

The nature of data set [4]: Water solubility (solubility in mol/L). Type of data set: ADME. To be noted: read-out: S.
The test system of data set [5] is Nucleic Acid. The description is as §2. The data set is classed as functional. As to conditions: Bos taurus. The essentials: as §3
Data set [6] has as its system Nucleic Acid. The data set can be described thus: Compound was evaluated for rate constant in the calf thymus DNA. Type of data set: functional. As to conditions: Bos taurus. The essentials: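 DNA at 2.3×10^-3 M in 2×10^-3 M NaCl and 1×10^-3 M EDTA with 3×10^-5 M labeled furocoumarin. Irradiated at 365 nm, 1.07×10^16 quanta s^-1 mL^-1, for increasing times in a thermostatted bath. Complexed fraction at time 0 taken from dialysis at 2 mM NaCl with ligand:nucleotide 1:76.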

`Cc1cc2c(ccc3c(C)cc(=O)oc32)o1`: the D50 stood at 1.09e+19 quanta in the data set on Ehrlich [1] and 1.35e+19 quanta with Ehrlich [2]. The K in the data set with Nucleic Acid [3] is 1450.
As for `O=c1ccc2cc3ccoc3cc2o1` [PSORALEN], the D50 came to 9.1e+18 quanta with Ehrlich [1] and 1.4e+19 quanta in the data set with Ehrlich [2].
Take `Cc1cc2occc2c2oc(=O)ccc12`: the solubility in data set [4] is 4.5 µg/mL (≈ 22.5 µM). Moreover, the D50 in the data set with Ehrlich [1] is 9.1e+18 quanta; in the data set with Ehrlich [2] it was 8.3e+18 quanta. This molecule also gave a K in the data set with Nucleic Acid [5] of 1560. The same molecule returned a Rate constant in the data set with Nucleic Acid [6] of 0.034 min⁻¹.
Take `Cc1cc(=O)oc2c1ccc1occc12`: the solubility in data set [4] was found to be 4 µg/mL (≈ 20 µM). The D50 in the data set on Ehrlich [1] is 2.4e+19 quanta; with Ehrlich [2] it was 1.81e+19 quanta. Besides, the K with Nucleic Acid [5] amounted to 1400. In addition, the Rate constant with Nucleic Acid [6] came to 0.016 min⁻¹.
As to `Cc1cc2c(cc(C)c3ccc(=O)oc32)o1`, in data set [4], the solubility was 3 µg/mL (≈ 14 µM). Also, the figures for the D50 in the data set on Ehrlich [1] and in the data set on Ehrlich [2] were 1.38e+19 quanta and 6.6e+18 quanta, respectively. In the data set on Nucleic Acid [5], the K came to 1750. Besides, the Rate constant in the data set on Nucleic Acid [6] worked out at 0.027 min⁻¹.
On to `O=c1ccc2ccc3occc3c2o1` [ANGELICIN], for which the solubility in data set [4] stood at 20 µg/mL (≈ 107 µM). The D50 is 2.5e+19 quanta in the data set on Ehrlich [1] and 2.33e+19 quanta in the data set on Ehrlich [2]. Further, the K in the data set on Nucleic Acid [5] worked out at 560. Also, the Rate constant in the data set with Nucleic Acid [6] amounted to 0.011 min⁻¹.
The like results for `Cc1cc2c(ccc3ccc(=O)oc32)o1` were, in that order, 12 µg/mL (≈ 59.9 µM), 1.66e+19 quanta, 1.74e+19 quanta, 1200 and 0.021 min⁻¹.

Values taken from ChEMBL document CHEMBL1121655, “Methylangelicins: new potential agents for the photochemotherapy of psoriasis. Structure-activity study on the dark and photochemical interactions with DNA” (J Med Chem, 1981).
